# Experimental data from ChEMBL document CHEMBL5058577, “EUbOPEN Chemogenomics Library 2 (Multiplex)” (2022).
# Test system: U2OS
# Test: Multiplex assay against U2OS
# Format: toxicity, cell-based
# Conditions: human
# Outline: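 Cells were classed with CellPathfinder machine-learning gating, first as Hoechst high-intensity objects or normal cells, then (normal cells) as healthy, pyknosed or fragmented nuclei, and finally (pyknosed cells) as mitotic or apoptotic. Staining of live cells at seeding used Hoechst33342, BioTracker Green Microtubule Cytoskeleton Dye, MitoTracker Red and Annexin V Alexa Fluor 680, with imaging on a CQ1 microscope at 37°C and 5% CO2 after compound addition. Tubulin, mitochondrial-mass and membrane-permeability phenotypes are per cents of healthy-nucleus cells.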
# [1] = 12 h, 1 µM, compound concentration 1 uM, replicate 1
# [2] = 12 h, 1 µM, compound concentration 1 uM, replicate 2
# [3] = 12 h, 10 µM, compound concentration 10 uM, replicate 1
# [4] = 12 h, 10 µM, compound concentration 10 uM, replicate 2
# [5] = 24 h, 1 µM, compound concentration 1 uM, replicate 1
# [6] = 24 h, 1 µM, compound concentration 1 uM, replicate 2
# [7] = 24 h, 10 µM, compound concentration 10 uM, replicate 1
# [8] = 24 h, 10 µM, compound concentration 10 uM, replicate 2
# [9] = 48 h, 1 µM, compound concentration 1 uM, replicate 1
# [10] = 48 h, 1 µM, compound concentration 1 uM, replicate 2
# [11] = 48 h, 10 µM, compound concentration 10 uM, replicate 1
# [12] = 48 h, 10 µM, compound concentration 10 uM, replicate 2
compound,measurement,setting,value
Cc1cccc(NC(=O)CN2CCC(c3ccccn3)CC2)c1.Cl.Cl,Population Apoptotic (%),[1],90%
same,Population Fragmented Nuclei (%),[1],27%
same,Population Healthy Nuclei (%),[1],67%
same,Population Hoechst High Intensity Objects (%),[1],1%
same,Population Membrane Permeable-Phenotype (%),[1],5%
same,Population Mitochondria Different-Phenotype (%),[1],2%
same,Population Mitotic Cells (%),[1],9%
same,Population Normal (%),[1],98%
same,Population Pyknosed Nuclei (%),[1],5%
same,Population Tubulin-Different-Phenotype (%),[1],3%
same,Total Cell Count,[1],208
same,Population Apoptotic (%),[2],57%
same,Population Fragmented Nuclei (%),[2],17%
same,Population Healthy Nuclei (%),[2],76%
same,Population Hoechst High Intensity Objects (%),[2],0%
same,Population Membrane Permeable-Phenotype (%),[2],4%
same,Population Mitotic Cells (%),[2],42%
same,Population Normal (%),[2],99%
same,Population Pyknosed Nuclei (%),[2],6%
same,Total Cell Count,[2],111
same,Population Apoptotic (%),[3],72%
same,Population Fragmented Nuclei (%),[3],34%
same,Population Healthy Nuclei (%),[3],55%
same,Population Hoechst High Intensity Objects (%),[3],2%
same,Population Membrane Permeable-Phenotype (%),[3],8%
same,Population Mitochondria Different-Phenotype (%),[3],6%
same,Population Mitotic Cells (%),[3],27%
same,Population Normal (%),[3],97%
same,Population Pyknosed Nuclei (%),[3],10%
same,Population Tubulin-Different-Phenotype (%),[3],3%
same,Total Cell Count,[3],216
same,Population Apoptotic (%),[4],66%
same,Population Fragmented Nuclei (%),[4],21%
same,Population Healthy Nuclei (%),[4],70%
same,Population Hoechst High Intensity Objects (%),[4],1%
same,Population Membrane Permeable-Phenotype (%),[4],12%
same,Population Mitochondria Different-Phenotype (%),[4],7%
same,Population Mitotic Cells (%),[4],33%
same,Population Normal (%),[4],98%
same,Population Pyknosed Nuclei (%),[4],8%
same,Population Tubulin-Different-Phenotype (%),[4],9%
same,Total Cell Count,[4],111
same,Population Apoptotic (%),[5],76%
same,Population Fragmented Nuclei (%),[5],22%
same,Population Healthy Nuclei (%),[5],70%
same,Population Hoechst High Intensity Objects (%),[5],3%
same,Population Membrane Permeable-Phenotype (%),[5],5%
same,Population Mitochondria Different-Phenotype (%),[5],3%
same,Population Mitotic Cells (%),[5],23%
same,Population Normal (%),[5],96%
same,Population Pyknosed Nuclei (%),[5],7%
same,Population Tubulin-Different-Phenotype (%),[5],3%
same,Total Cell Count,[5],249
same,Population Apoptotic (%),[6],73%
same,Population Fragmented Nuclei (%),[6],21%
same,Population Healthy Nuclei (%),[6],67%
same,Population Hoechst High Intensity Objects (%),[6],0%
same,Population Membrane Permeable-Phenotype (%),[6],7%
same,Population Mitochondria Different-Phenotype (%),[6],4%
same,Population Mitotic Cells (%),[6],26%
same,Population Normal (%),[6],99%
same,Population Pyknosed Nuclei (%),[6],11%
same,Population Tubulin-Different-Phenotype (%),[6],5%
same,Total Cell Count,[6],135
same,Population Apoptotic (%),[7],85%
same,Population Fragmented Nuclei (%),[7],32%
same,Population Healthy Nuclei (%),[7],55%
same,Population Hoechst High Intensity Objects (%),[7],3%
same,Population Membrane Permeable-Phenotype (%),[7],6%
same,Population Mitochondria Different-Phenotype (%),[7],3%
same,Population Mitotic Cells (%),[7],14%
same,Population Normal (%),[7],96%
same,Population Pyknosed Nuclei (%),[7],11%
same,Population Tubulin-Different-Phenotype (%),[7],2%
same,Total Cell Count,[7],243
same,Population Apoptotic (%),[8],75%
same,Population Fragmented Nuclei (%),[8],20%
same,Population Healthy Nuclei (%),[8],73%
same,Population Hoechst High Intensity Objects (%),[8],2%
same,Population Membrane Permeable-Phenotype (%),[8],17%
same,Population Mitochondria Different-Phenotype (%),[8],5%
same,Population Mitotic Cells (%),[8],25%
same,Population Normal (%),[8],97%
same,Population Pyknosed Nuclei (%),[8],6%
same,Population Tubulin-Different-Phenotype (%),[8],10%
same,Total Cell Count,[8],131
same,Population Apoptotic (%),[9],82%
same,Population Fragmented Nuclei (%),[9],18%
same,Population Healthy Nuclei (%),[9],72%
same,Population Hoechst High Intensity Objects (%),[9],2%
same,Population Membrane Permeable-Phenotype (%),[9],6%
same,Population Mitochondria Different-Phenotype (%),[9],3%
same,Population Mitotic Cells (%),[9],17%
same,Population Normal (%),[9],97%
same,Population Pyknosed Nuclei (%),[9],8%
same,Population Tubulin-Different-Phenotype (%),[9],3%
same,Total Cell Count,[9],341
same,Population Apoptotic (%),[10],94%
same,Population Fragmented Nuclei (%),[10],17%
same,Population Hoechst High Intensity Objects (%),[10],3%
same,Population Membrane Permeable-Phenotype (%),[10],2%
same,Population Mitotic Cells (%),[10],5%
same,Population Normal (%),[10],96%
same,Population Pyknosed Nuclei (%),[10],10%
same,Population Tubulin-Different-Phenotype (%),[10],2%
same,Total Cell Count,[10],182
same,Population Apoptotic (%),[11],96%
same,Population Fragmented Nuclei (%),[11],29%
same,Population Healthy Nuclei (%),[11],60%
same,Population Hoechst High Intensity Objects (%),[11],3%
same,Population Membrane Permeable-Phenotype (%),[11],6%
same,Population Mitochondria Different-Phenotype (%),[11],6%
same,Population Mitotic Cells (%),[11],3%
same,Population Normal (%),[11],96%
same,Population Pyknosed Nuclei (%),[11],9%
same,Population Tubulin-Different-Phenotype (%),[11],3%
same,Total Cell Count,[11],303
same,Population Apoptotic (%),[12],83%
same,Population Fragmented Nuclei (%),[12],19%
same,Population Healthy Nuclei (%),[12],74%
same,Population Membrane Permeable-Phenotype (%),[12],10%
same,Population Mitochondria Different-Phenotype (%),[12],4%
same,Population Mitotic Cells (%),[12],16%
same,Population Pyknosed Nuclei (%),[12],6%
same,Population Tubulin-Different-Phenotype (%),[12],4%
same,Total Cell Count,[12],198
